Data as given in the EternaBench riboswitch data.

System: MS2 coat protein
Test: apparent Kd, MS2 coat protein; higher = weaker binding; RNA-MaP array
Procedure, shortened: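 Designed RNAs were transcribed in place on an Illumina sequencing chip from sequenced DNA templates. At room temperature and with or without input ligand, they were incubated with fluorescently labeled MS2 coat protein from 1.5 nM to 3 μM, for 0.8–1.5 h at the lowest and 10–20 min at the highest concentrations. Apparent Kd is the median of the binding-curve fits made per cluster, with designs measured on fewer than 10 clusters excluded.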

[1] = designed as: OFF switch for tryptophan, no ligand
[2] = ligand present: tryptophan, designed as: OFF switch for tryptophan
[3] = designed as: OFF switch for theophylline, no ligand
[4] = ligand present: theophylline, designed as: OFF switch for theophylline
[5] = designed as: OFF switch for flavin mononucleotide, no ligand
[6] = ligand present: flavin mononucleotide, designed as: OFF switch for flavin mononucleotide
[7] = designed as: ON switch for flavin mononucleotide, no ligand
[8] = ligand present: flavin mononucleotide, designed as: ON switch for flavin mononucleotide
[9] = designed as: ON switch for tryptophan, no ligand
[10] = ligand present: tryptophan, designed as: ON switch for tryptophan

| Sequence | apparent Kd [5] | apparent Kd [6] | further results |
| --- | --- | --- | --- |
| ACUGCUUUAGCGGCCGCCACUACAUGGACACUUACACUUUCUUGUUACAUGAGGAUCACCCAUGUUAGGACCGGGCUUGUACGGA | – | – | apparent Kd [1]: 0.0621 µM; apparent Kd [2]: 0.0782 µM |
| AGAACCCAAGAGGAUACCAGAACGACAAUCAAAUCUUUUUACAUGAGGAUCACCCAUGUUUUCCCUUGGCAGCCUCAUGCACGAC | – | – | apparent Kd [3]: 0.0721 µM; apparent Kd [4]: 0.0607 µM |
| AGAGCACAUGAGGAUCACCCAUGUUAGGAUAUAAGUCUGGAUCUACCUGAGCCCGAUCUUAGAAGGAACGGUGU | 0.011 µM | 0.0116 µM | – |
| AGAUCCCUGGUGAGGAUAUGUGAGACAUUCCCAGGACAGAAGGCACAUGAGGAUCACCCAUGUGUUGGGUAAUU | 0.00632 µM | 0.00665 µM | – |
| AGCACGAGCGCAGGAUAUGCAUAACCCGUAGCUGCAGAAGGGCGACAUGAGGAUCACCCAUGUAUAUCCAGAACUACAAUCUGA | – | – | apparent Kd [7]: 0.0358 µM; apparent Kd [8]: 0.033 µM |
| AGCAGAGCCUAGAAGGCAGUGCAGACCGCGCACUGAGGAUAUAGACUUUAAGAUUGUACAUGAGGAUCACCCAUGUUGAGUGGG | 0.563 µM | 0.45 µM | – |
| AGCUUAAUUAUAGGAUAUGAGAGGACAUGAGGAUCACCCAUGUAGAUGUUUGCCACAUAGCCAGUUCAGAAGGAUAGAGCACCA | 0.0249 µM | 0.0194 µM | – |
| AGGACAUGAGGAUCACCCAUGUGAUGACAUUUCCUAGAACCGAAGGAUAUGCAAACGGAACCCGCGCAGAAGGUCGCUAACCUU | 0.0575 µM | 0.0425 µM | – |
| AGGACGUCAGGAUAUUCUAUGUGGCUCUAAUGGCCGACCAUGAAGAAGGGACAUGAGGAUCACCCAUGUGAGCU | 0.0257 µM | 0.0501 µM | – |
| AGGGCACAUGAGGAUCACCCAUGUAAGGAUAUGGACUUUUUUGCUGUAGUAAUCAUCUCCAGAAGGUACGUCUU | 0.0244 µM | 0.0196 µM | – |
| AGGGUACAUGAGGAUCACCCAUGUUAGGAUAUGUCCGGUACGGCCGCCGUACCAGGCAACAGAAGGAACACAGC | 0.0302 µM | 0.0262 µM | – |
| AGUAGACGAGGAUAUACGGGCAUAUUUGAUAAGAAGAACAGACAUGAGGAUCACCCAUGUAGAAGGCGAGGCUA | 0.0111 µM | 0.0106 µM | – |
| AGUAGGCAUUCAGGAUAUGGGGAUUUCUCACUGCCACAUGAGGAUCACCCAUGUGGAAGGUACACCCAGAAGGGAAAGUGGUUA | – | – | apparent Kd [7]: 0.017 µM; apparent Kd [8]: 0.0113 µM |
| AGUCACUUCUAGAAGGCGCGGACUUACUAGCGGCGAGGAUAUAGUAGGAACAUGAGGAUCACCCAUGUCUAUUGGGUACGGCCC | 0.0142 µM | 0.0149 µM | – |
| AGUCGUACCAAGAAGGUACCCGGCUAAUGGUGGUAAGGAUAUUGUACGAACCCUAACAUGAGGAUCACCCAUGUCCACAGUGGG | 0.0535 µM | 0.033 µM | – |
| AGUGAGGUUCUAGGAUAUCUCCCUCGAGUGCAGCUACAUGAGGAUCACCCAUGUCAUGGGUGUCGAGAGAAGGAGAAGGGCUUA | 0.0745 µM | 0.104 µM | – |
| AUAAUAACAUGAGGAUCACCCAUGUCCUCUUGGCGGCGGCUUAGAAGGUCGACUACUUUUCUUUCGAAGGAUAUAACCUGUUCU | 0.913 µM | 0.733 µM | – |
| AUACAAUCAGGAUAUACUAGGCGAUAACAGAUUAUGACGUCACAUGAGGAUCACCCAUGUAGAAGGGAUCAGGA | 0.0392 µM | 0.0531 µM | – |
| AUAUAAACGCAGAAGGAUCGUUUCCUUUAAAUGAUAGGAUAUGCCAACCUUGACAUGAGGAUCACCCAUGUGUUACUCUGUUUU | 0.113 µM | 0.0982 µM | – |
| AUAUUGUUUAUAGGAUAUUACACUAAGGUGACAUGAGGAUCACCCAUGUCCUCAACCACACGACUUAAGAAGGAUAAACGUUGG | 0.0465 µM | 0.0549 µM | – |
| AUCUGGAGAGGAUAUUGAUCGGAACACAUGAGGAUCACCCAUGUGAGCCCUCGUGUCCCUCAAGAAGGCUCGGGCG | 0.00573 µM | 0.00771 µM | – |
| AUGCACGGGCUAAUCUGCGAUUGGCACGAUACCAGAGAUCAAGACCUCCCUUGGCAGCGUGUCACAUGAGGAUCACCCAUGUGGA | – | – | apparent Kd [3]: 0.131 µM; apparent Kd [4]: 0.0948 µM |
| AUGCCACCAUACCGCAGUAAUACAUGAGGAUCACCCAUGUAGGAGGAUAUACUUUUGGUAAUGAUGUAGAAGGCCUAGUGGUAC | – | – | apparent Kd [7]: 0.00591 µM; apparent Kd [8]: 0.00609 µM |
| AUUAAGUCGACAGGAUAUCCGUACUUUGAGUAAGGAGAAGGGUCUACAAAGGUACAUGAGGAUCACCCAUGUGACUUGGCCGUC | – | – | apparent Kd [7]: 0.0101 µM; apparent Kd [8]: 0.0077 µM |
| AUUGACUCAGAGAAGGGACUCAACAUGAGGAUCACCCAUGUUCUUUCGAAUAAAGGCUCUUAGGGUCAGGAUAUCUGUACGUAA | – | – | apparent Kd [7]: 0.0096 µM; apparent Kd [8]: 0.00999 µM |
| CAAAACUGAGGAUAUACAAAGAAAUGGAACAUAGUACAGUAACAUGAGGAUCACCCAUGUAGAAGGCAGGACUA | 0.00601 µM | 0.0066 µM | – |
| CAACUGCUUGAGCUUACUUAUUGGACUUCCCGAGGACCGGUACGGCCGCCACUCGCAGGGACACAUGAGGAUCACCCAUGUAAAG | – | – | apparent Kd [1]: 0.0157 µM; apparent Kd [2]: 0.0162 µM |

| Sequence | apparent Kd [5] | apparent Kd [6] | further results |
| --- | --- | --- | --- |
| CAAGACAUGAGGAUCACCCAUGUGGUGUACCGAGGACCGGUACGGCCGCCACUCGUUCAUCGGUCGACAAGCUACCCUUCAAGGU | – | – | apparent Kd [9]: 0.0242 µM; apparent Kd [10]: 0.0387 µM |
| CAAUACGAUGUCAGGAUAUUAUUUCAAGUAGACGGUAAGAAGGGACAUGAGGAUCACCCAUGUACGGAAUACGC | 0.00635 µM | 0.00632 µM | – |
| CAAUUUCGAAUAGAUACCAGCUGUCAUAAACACAUGAGGAUCACCCAUGUGCUUCUCGUCAGCCCUUGGCAGCUAUAACUAGAGC | – | – | apparent Kd (designed as: ON switch for theophylline, no ligand): 0.0158 µM; apparent Kd (ligand present: theophylline, designed as: ON switch for theophylline): 0.01 µM |
| CACAUGAGGAUCACCCAUGUCGCGGUGUGACCGAUACUCGAAUAGGAUAUGCUUGACACUUCGUGGCAGAAGGAUUGAGGUUCG | 0.0766 µM | 0.0549 µM | – |
| CACGUACAUGAGGAUCACCCAUGUAUGUCCGAAACGCGAGUACAGGAUAUGAUAUGGAGAAGUCUUCAGAAGGGUACAAAUCGC | – | – | apparent Kd [7]: 0.0584 µM; apparent Kd [8]: 0.0216 µM |
| CAUAUCAAUUCAGGAUAUUCUGUUUAAUACAUGAGGAUCACCCAUGUCCUCCAAAGAUUAGCAAGGAAGAAGGGAAGUAAACAG | 0.0822 µM | 0.069 µM | – |
| CAUGACAUGAGGAUCACCCAUGUAUCCAGUCGAGGACCGGUACGGCCGCCACUCGGUGCCUUCAAAUUUACAGACAGGUGACAGG | – | – | apparent Kd [9]: 0.0337 µM; apparent Kd [10]: 0.0228 µM |
| CCAGCAUGGCAGACCAUACAUGAGGAUCACCCAUGUAGAAGCUAGGAUAUAAAUGUAACACACUAUUAGAAGGAGCGCUACCUU | 0.00855 µM | 0.00651 µM | – |
| CCAUUGCAUGGAGGAUAUGAGCAGUAAGUACUCUCAGAAGGCCACGGAGUAAACAAACCAUCUUACAUGAGGAUCACCCAUGUA | – | – | apparent Kd [7]: 0.013 µM; apparent Kd [8]: 0.00769 µM |
| CCAUUGUCAGGAUAUUGUGGUUUAGCGUCGAAAGGGCUUAGCAAGAAGGGACAUGAGGAUCACCCAUGUGUAGU | 0.0338 µM | 0.146 µM | – |
| CCCGGUGACUAGAAGGCGCCACAUGAGGAUCACCCAUGUAUCAAAGACCGGUGAUUGCCGACGGGCGAGGAUAUAGGUGCGACG | 0.00818 µM | 0.0145 µM | – |
| CCGCGCGUAGGAUAUACUAGUGUAUCAGUCGGUAUUGGAAAACAUGAGGAUCACCCAUGUAGAAGGACGCUAAU | 0.0084 µM | 0.0105 µM | – |
| CCUCACUUGAAGAAGGACAGCUUCGGUCACAUCGGAACAUGAGGAUCACCCAUGUGACGCGUGGUGUAGGAUAUUCGUAAGGCA | 0.0576 µM | 0.147 µM | – |
| CCUCGUGGACAGGAUAUACACUCGUAUGAUCAUGUAGAAGGGUCCACAUGAGGAUCACCCAUGUUGACAGCCGU | 0.0605 µM | 0.0814 µM | – |
| CCUGUGAUCCACAUGAGGAUCACCCAUGUAUAAGUGAUUGACAGAAGGAGAGCAUGCUUGUGAUUCUAGGAUAUGUUUCUCAUA | 0.0252 µM | 0.0259 µM | – |
| CCUUAGUGAGGAUAUGCAUAGCCUUGGCGGCCAGGAGCCAAGCAGAAGGCACAUGAGGAUCACCCAUGUCCGGU | 0.0166 µM | 0.0228 µM | – |
| CGACUCCCAGAGAAGGCCGCAAACAUGAGGAUCACCCAUGUACUACCUGAGUCUCGGGCGGUACCGGAGGAUAUCUAGGCUCGC | – | – | apparent Kd [7]: 0.0266 µM; apparent Kd [8]: 0.0109 µM |
| CGAGUUUGCAAAGGAUAUCGGUUUUGAACAGACCGAGAAGGUUGACUGUACAUGAGGAUCACCCAUGUGUGCUCGAUAUAAAGA | – | – | apparent Kd [7]: 0.00772 µM; apparent Kd [8]: 0.00704 µM |
| CGAUACCAUGGUCAGGAUAUGAAACAGCUGACAUGAGGAUCACCCAUGUGAUAGGCAGGUGGACUUCAGAAGGGACACAUACACCA | – | – | apparent Kd [7]: 0.184 µM; apparent Kd [8]: 0.0502 µM |
| CGCAGACUGUUAGGAUAUGAUACUAACAUGAGGAUCACCCAUGUUUACUCAGUGGAUAAGCAGAGUCAGAAGGAACAUUACGCA | – | – | apparent Kd [7]: 0.0122 µM; apparent Kd [8]: 0.00929 µM |
| CGCGGACCACCUGAUACCAGCGCAGUCAUGCAUGAACCCAACAUGAGGAUCACCCAUGUACGCCCUUGGCAGCAGGGAAAAGUCG | – | – | apparent Kd [3]: 0.161 µM; apparent Kd [4]: 0.267 µM |
| CGCUAACAUGAGGAUCACCCAUGUGAGGAUAUUCGCGGCGGACCGGGCUUUGGCGCUCGAAGAAGGCACAACGG | 0.0128 µM | 0.0245 µM | – |
| CGCUUGUUCAUAGGAUAUGCUAGGUAACUCAUGGUGAGUUGGGGAACAUGAGGAUCACCCAUGUGGCAGAAGGAUGGCGUUAAU | 0.065 µM | 0.0553 µM | – |
| CGGCGACAUGAGGAUCACCCAUGUUAGGAUAUUCAGUUAACUGUGUUUGAUCGUUUGAGAAGAAGGAACGUGAG | 0.0107 µM | 0.0102 µM | – |
| CGGUAGUUUUAGAAGGAGCAACCAAGUUUACAUGAGGAUCACCCAUGUGUGAGGAUAUGUUAAGGCUAGGAUAUAAUAGAACCU | 0.0254 µM | 0.0234 µM | – |
| CGUUACAUAGAGAAGGUUCAUAAGAUCAAAUAACAUGAGGAUCACCCAUGUAUGUAAGCAUGAGGAAAGGAUAUCUACCGCCAG | – | – | apparent Kd [7]: 0.144 µM; apparent Kd [8]: 0.0701 µM |
| CUAAUGGUUGCAGGAUAUCGAAAACCGCACAUGAGGAUCACCCAUGUCGCUAAGCGUGACAUAGUCGAGAAGGGCAUGACAACU | 0.0373 µM | 0.0148 µM | – |
